Results on six molecules are retold here after ChEMBL document CHEMBL3813633, “2-Aryl-8-aza-3-deazaadenosine analogues of 5'-O-[N-(salicyl)sulfamoyl]adenosine: Nucleoside antibiotics that block siderophore biosynthesis in Mycobacterium tuberculosis” (Bioorg Med Chem, 2016).

Experiment [1] deals with Mycobacterium tuberculosis. Description: Antibacterial activity against Mycobacterium tuberculosis H37Rv under iron-deficient condition after 10 to 14 days by broth microdilution method. It is filed as functional. Summed up:
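M. tuberculosis H37Rv broth microdilution in iron-deficient GAST (GAS medium without ferric ammonium citrate, pH 6.6). Compounds were added from DMSO stocks, with isoniazid as positive control and DMSO as negative control. Initial density was 10^4–10^5 cells/assay at 37 °C. Growth was read as OD620 at 10–14 days, when controls reached OD620 0.2–0.3. MIC was determined in triplicate.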
Background: Broth dilution looks for growth in wells or tubes with falling amounts of substance.

Experiment [2] concerns Mycobacterium tuberculosis. Description: Antibacterial activity against Mycobacterium tuberculosis H37Rv at 50 uM under iron-replete condition after 10 to 14 days by broth microdilution method. It is filed as functional, organism-based.

Values after ≈ are worked out from the molar mass of the structure shown. Active and inactive are the calls of the source.

For `Nc1nc(-c2ccccc2)cc2c1nnn2[C@@H]1O[C@H](COS(=O)(=O)NC(=O)c2ccccc2O)[C@@H](O)[C@H]1O`, the MIC in experiment [1] turned out to be 25 µM (≈ 13.6 µg/mL). In experiment [2], the outcome was inactive.
For `Cc1ccc(-c2cc3c(nnn3[C@@H]3O[C@H](COS(=O)(=O)NC(=O)c4ccccc4O)[C@@H](O)[C@H]3O)c(N)n2)cc1` the same measures were 25 µM (≈ 13.9 µg/mL) and “inactive”.
For `Nc1nc(-c2ccc(C(F)(F)F)cc2)cc2c1nnn2[C@@H]1O[C@H](COS(=O)(=O)NC(=O)c2ccccc2O)[C@@H](O)[C@H]1O` the same measures were over 50 µM and “inactive”.
For `COc1ccc2cc(-c3cc4c(nnn4[C@@H]4O[C@H](COS(=O)(=O)NC(=O)c5ccccc5O)[C@@H](O)[C@H]4O)c(N)n3)ccc2c1` the same measures were 19 µM (≈ 11.8 µg/mL) and “inactive”.
Regarding `Nc1nc(-c2ccc(F)cc2)cc2c1nnn2[C@@H]1O[C@H](COS(=O)(=O)NC(=O)c2ccccc2O)[C@@H](O)[C@H]1O`, the MIC in experiment [1] stood at 19 µM (≈ 10.6 µg/mL). Besides, the outcome in experiment [2] was inactive.
In the case of `Nc1nc(-c2ccc3ccccc3c2)cc2c1nnn2[C@@H]1O[C@H](COS(=O)(=O)NC(=O)c2ccccc2O)[C@@H](O)[C@H]1O`, the MIC in experiment [1] amounted to 12.5 µM (≈ 7.41 µg/mL). Moreover, the outcome in experiment [2] was inactive.

The term MIC denotes the smallest concentration in the dilution series that meets the test's criterion for growth inhibition. A high value points to weaker potency.
